Published values from different studies.
Protocols differ between the studies behind these lines.
Effect on: enzyme activity
Action: inhibitor
HDAC1: Histone deacetylase 1 (HDAC1, Homo sapiens, UniProt Q13547)
PARP10: Protein mono-ADP-ribosyltransferase PARP10 (PARP10, Homo sapiens, UniProt Q53GL7)

SMILES	target	method	setting	IC50
COc1ccc(N(Cc2csc(-c3ccc(C)cc3)n2)C(=O)CCCCCC(=O)NO)cc1	HDAC1			0.8 nM
c1c(N2CCCC2)nc(N2CCCC2)nc1N1CCNCC1	Caspase-5 (CASP5, Homo sapiens, UniProt P51878)		with preincubation	138 nM
NC/C(=C\F)COc1cccc(Cn2c(=S)[nH]c(=O)c3[nH]cnc32)c1	Protein-lysine 6-oxidase (Homo sapiens, UniProt P28300)			> 30000 nM
O=c1[nH]c2c(nnn2Cc2ccccc2C(F)(F)F)c2ccccc12	PARP10			> 10000 nM
c1ccc2c(-c3cnn4cc(-c5ccc(N6CCNCC6)cc5)cnc34)ccnc2c1	TGF-beta receptor type-2 (TGFBR2, Homo sapiens, UniProt P37173)			89.7 nM
O=c1cc(-c2ccccc2)oc2cc(O)c(O)c(O)c12	Seed linoleate 13S-lipoxygenase-1 (Glycine max, UniProt P08170)			6360 nM
COc1ccc(Nc2ncnc3c2ncn3Cc2ccc(C(=O)NO)cc2)cc1	Histone deacetylase 8 (HDAC8, Homo sapiens, UniProt Q9BY41)			112 nM
Clc1ccc(Nc2ccncc2)cc1Cl	Uracil-DNA glycosylase (UNG, Homo sapiens, UniProt P13051)			> 99000 nM
CC(C)COc1ccc(N(Cc2nc(-c3ccccc3)cs2)C(=O)CCCCCC(=O)NO)cc1	HDAC1			2.6 nM
CCCCCn1nnc2c3ccccc3c(=O)[nH]c21	PARP10			182 nM
COc1ccc(N(Cc2nc(-c3ccc(C)cc3)cs2)C(=O)CCCCCC(=O)NO)cc1	HDAC1			2.6 nM
CCCCn1c(=O)c2cc(F)ccc2c2nnn(Cc3ccc(C)cc3)c21	PARP10			> 10000 nM
Nc1ccccc1NC(=O)c1ccc(Cn2cnc3c(Nc4ccc(Cl)cc4)ncnc32)cc1	HDAC1	fluorescence		14.1 nM
CCCOc1ccc(N(Cc2nc(-c3ccccc3)cs2)C(=O)CCCCCC(=O)NO)cc1	HDAC1			2.2 nM
Cc1ccc(S(=O)(=O)[N](Nc2ccc([N+](=O)[O-])cc2[N+](=O)[O-])[Sn]([Cl])[Cl])cc1	Polyunsaturated fatty acid 5-lipoxygenase (ALOX5, Homo sapiens, UniProt P09917)			1520 nM
Cc1ccc(Cn2nnc3c4cc(C)ccc4c(=O)[nH]c32)cc1	PARP10			> 10000 nM
COc1ccc(N(Cc2csc(-c3ccccc3)n2)C(=O)CCCCCC(=O)NO)cc1	HDAC1			1.1 nM
O=c1[nH]c2c(nnn2C2CCCCC2)c2ccccc12	PARP10			> 10000 nM
COc1ccc(N(Cc2nc(-c3ccc(Br)cc3)cs2)C(=O)CCCCCC(=O)NO)cc1	HDAC1			3.6 nM
O=c1[nH]c2c(nnn2Cc2ccccc2)c2ccc(F)cc12	PARP10			933 nM
COc1ccc(N(Cc2nc(-c3cccc(Cl)c3)cs2)C(=O)CCCCCC(=O)NO)cc1	HDAC1			4.9 nM
O=C(NO)c1ccc(Cn2cnc3c(Nc4cccc([N+](=O)[O-])c4)ncnc32)cc1	HDAC1	fluorescence		148 nM
COc1cccc(Cn2nnc3c4ccccc4c(=O)[nH]c32)c1	PARP10			219 nM
O=C(NO)c1ccc(Cn2cnc3c(Nc4ccc(F)c(Cl)c4)ncnc32)cc1	HDAC1	fluorescence		341 nM
O=c1[nH]c2c(nnn2-c2ccc(Br)cc2)c2ccccc12	PARP10			> 10000 nM
